Source: ChEMBL document CHEMBL2375348, “Aminopropylindenes derived from Grundmann's ketone as a novel chemotype of oxidosqualene cyclase inhibitors” (Eur J Med Chem, 2013)
pIC50: −log10 of the molar value.

Columns and labels:
[1] = system: HL-60; test: Cytotoxicity against human HL60 cells after 24 hrs by MTT assay; assay type: cell-based; conditions: HL-60, 24 h
[2] = molecular target: T1, Lanosterol synthase (Homo sapiens, UniProt P48449); test: Inhibition of human lanosterol synthase expressed in Saccharomyces cerevisiae SMY8[pSOB1.1] using [14C]-(3S)-2,3-oxidosqualene as substrate
T1 sequence (P48449 whole entry): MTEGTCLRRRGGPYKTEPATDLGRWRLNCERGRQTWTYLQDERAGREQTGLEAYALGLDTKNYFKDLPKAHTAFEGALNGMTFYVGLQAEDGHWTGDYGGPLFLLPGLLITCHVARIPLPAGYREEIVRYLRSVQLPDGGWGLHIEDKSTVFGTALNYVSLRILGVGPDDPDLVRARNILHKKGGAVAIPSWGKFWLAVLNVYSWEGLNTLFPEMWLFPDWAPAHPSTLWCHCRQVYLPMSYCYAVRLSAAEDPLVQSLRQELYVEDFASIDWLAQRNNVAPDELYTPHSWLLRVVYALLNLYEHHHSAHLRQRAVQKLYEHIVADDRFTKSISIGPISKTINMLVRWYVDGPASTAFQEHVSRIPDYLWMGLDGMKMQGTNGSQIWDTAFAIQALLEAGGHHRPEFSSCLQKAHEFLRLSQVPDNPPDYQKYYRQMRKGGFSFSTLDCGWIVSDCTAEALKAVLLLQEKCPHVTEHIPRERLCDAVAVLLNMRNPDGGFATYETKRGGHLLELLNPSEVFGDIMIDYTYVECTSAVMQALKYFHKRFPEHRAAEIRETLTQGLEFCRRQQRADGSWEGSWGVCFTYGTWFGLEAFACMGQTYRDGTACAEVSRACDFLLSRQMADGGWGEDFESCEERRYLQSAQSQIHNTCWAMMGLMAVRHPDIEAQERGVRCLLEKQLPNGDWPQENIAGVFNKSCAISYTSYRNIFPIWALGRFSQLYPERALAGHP

[3] = molecular target: Cycloartenol synthase (Arabidopsis thaliana, UniProt P38605); test: Inhibition of Arabidopsis thaliana cycloartenol synthase expressed in Saccharomyces cerevisiae SMY8[pSM60.21] using [14C]-(3S)-2,3-oxidosqualene as substrate
Cycloartenol synthase, sequence (P38605 whole entry): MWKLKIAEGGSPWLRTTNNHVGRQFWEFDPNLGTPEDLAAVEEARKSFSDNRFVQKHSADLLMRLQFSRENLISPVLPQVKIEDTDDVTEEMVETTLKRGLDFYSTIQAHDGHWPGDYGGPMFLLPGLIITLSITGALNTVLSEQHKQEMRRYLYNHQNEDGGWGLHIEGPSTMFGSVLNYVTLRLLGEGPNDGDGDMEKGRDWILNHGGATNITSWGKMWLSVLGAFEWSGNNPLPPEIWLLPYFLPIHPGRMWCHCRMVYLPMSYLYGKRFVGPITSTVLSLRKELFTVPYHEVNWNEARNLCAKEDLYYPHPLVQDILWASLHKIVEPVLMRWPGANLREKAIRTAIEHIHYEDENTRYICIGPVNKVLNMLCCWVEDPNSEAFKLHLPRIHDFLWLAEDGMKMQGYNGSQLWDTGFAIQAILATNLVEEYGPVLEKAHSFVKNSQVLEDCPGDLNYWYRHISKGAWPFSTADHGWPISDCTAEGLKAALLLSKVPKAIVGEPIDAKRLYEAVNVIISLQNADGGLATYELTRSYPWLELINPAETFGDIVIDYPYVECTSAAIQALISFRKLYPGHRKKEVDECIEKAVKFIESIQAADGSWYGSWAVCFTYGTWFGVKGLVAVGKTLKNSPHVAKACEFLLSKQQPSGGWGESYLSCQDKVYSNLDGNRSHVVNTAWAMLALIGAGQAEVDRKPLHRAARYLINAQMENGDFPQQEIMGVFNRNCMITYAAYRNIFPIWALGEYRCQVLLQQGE
Summary of the method: (§1)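 ERG7-deficient hem1 yeast SMY8 strains were grown aerobically at 30 °C in YPD with hemin and ergosterol, then induced in YPG with hemin (plus ergosterol for A. thaliana). Lyticase/Potter homogenates were incubated with [14C]-(3S)-2,3-oxidosqualene (1000 cpm) at increasing inhibitor levels. Reactions were stopped with KOH/MeOH and saponified at 80 °C for 30 min; extracted conversion was read by TLC radioscan. IC50 came from nonlinear regression; two experiments, each in duplicate.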

[4] = Inhibition of Trypanosoma cruzi lanosterol synthase expressed in Saccharomyces cerevisiae SMY8[pBJ1.21] using [14C]-(3S)-2,3-oxidosqualene as substrate; summary of the method: as §1
[5] = molecular target: T2, Lanosterol synthase (Pneumocystis carinii, UniProt Q96WJ0); test: Inhibition of Pneumocystis carinii lanosterol synthase expressed in Saccharomyces cerevisiae SMY8[pBJ4.21] using [14C]-(3S)-2,3-oxidosqualene as substrate; summary of the method: as §1
T2 sequence (Q96WJ0 whole entry): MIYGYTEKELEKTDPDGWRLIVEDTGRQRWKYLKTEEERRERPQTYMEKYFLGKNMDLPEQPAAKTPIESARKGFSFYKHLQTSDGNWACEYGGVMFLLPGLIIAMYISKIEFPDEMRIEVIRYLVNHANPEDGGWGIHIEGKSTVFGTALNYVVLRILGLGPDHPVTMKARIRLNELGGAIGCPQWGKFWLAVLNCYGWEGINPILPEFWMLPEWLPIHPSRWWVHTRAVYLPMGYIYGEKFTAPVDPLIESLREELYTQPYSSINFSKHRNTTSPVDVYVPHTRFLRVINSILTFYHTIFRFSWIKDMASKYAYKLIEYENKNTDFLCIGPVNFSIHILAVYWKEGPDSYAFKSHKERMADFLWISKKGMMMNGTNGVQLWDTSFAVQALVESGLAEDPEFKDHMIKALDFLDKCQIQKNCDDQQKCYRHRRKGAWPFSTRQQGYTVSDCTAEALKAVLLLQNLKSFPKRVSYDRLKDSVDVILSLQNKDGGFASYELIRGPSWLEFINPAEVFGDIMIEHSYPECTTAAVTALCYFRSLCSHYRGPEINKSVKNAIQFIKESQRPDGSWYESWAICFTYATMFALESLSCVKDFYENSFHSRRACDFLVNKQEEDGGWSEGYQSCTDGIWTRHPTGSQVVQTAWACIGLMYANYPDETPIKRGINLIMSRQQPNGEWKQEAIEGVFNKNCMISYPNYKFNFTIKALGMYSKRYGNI

[6] = molecular target: T3, Lanosterol synthase ERG7 (Saccharomyces cerevisiae S288c, UniProt P38604); test: Inhibition of wild type yeast lanosterol synthase expressed in Saccharomyces cerevisiae SMY8[pSM61.21] using [14C]-(3S)-2,3-oxidosqualene as substrate; summary of the method: as §1
T3 sequence (P38604 whole entry): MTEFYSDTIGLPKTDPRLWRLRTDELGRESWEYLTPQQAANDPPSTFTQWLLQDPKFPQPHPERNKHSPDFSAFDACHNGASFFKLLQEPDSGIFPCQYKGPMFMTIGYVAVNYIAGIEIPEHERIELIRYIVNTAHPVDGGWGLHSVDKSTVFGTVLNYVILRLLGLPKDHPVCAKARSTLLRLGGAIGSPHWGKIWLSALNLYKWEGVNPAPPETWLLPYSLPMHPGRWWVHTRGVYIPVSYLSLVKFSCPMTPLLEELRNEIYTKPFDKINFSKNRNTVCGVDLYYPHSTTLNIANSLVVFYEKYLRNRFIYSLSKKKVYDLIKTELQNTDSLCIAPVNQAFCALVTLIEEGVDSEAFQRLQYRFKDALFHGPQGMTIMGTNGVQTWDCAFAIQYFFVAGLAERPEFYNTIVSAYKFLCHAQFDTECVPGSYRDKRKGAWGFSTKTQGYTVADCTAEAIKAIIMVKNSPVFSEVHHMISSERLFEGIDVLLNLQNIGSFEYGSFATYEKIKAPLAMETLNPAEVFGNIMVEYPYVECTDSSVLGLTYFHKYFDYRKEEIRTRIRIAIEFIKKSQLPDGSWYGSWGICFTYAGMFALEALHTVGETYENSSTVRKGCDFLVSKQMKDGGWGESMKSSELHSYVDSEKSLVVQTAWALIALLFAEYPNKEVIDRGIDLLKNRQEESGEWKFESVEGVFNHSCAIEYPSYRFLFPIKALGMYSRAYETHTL

[7] = system: HL-60; test: Inhibition of cholesterol biosynthesis in human HL60 cells at 1 uM; assay type: functional
Summary of the method: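 HL-60 cells were incubated with 2-13C-acetate and inhibitor at 1 μM, in triplicate. Newly made 13C-labelled cholesterol was separated from pre-existing unlabelled cholesterol by GC-MS. Decrease in cholesterol biosynthesis was expressed against untreated controls.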

SMILES | pIC50 [1] | pIC50 [2] | pIC50 [3] | pIC50 [4] | pIC50 [5] | pIC50 [6] | inhibition at 1 µM [7]
CC(C)CCC[C@@H](C)[C@H]1CCC2=C(CCCN3CCCCC3)CCC[C@@]21C | < 4.00 | 4.92 | 6.30 | < 4.70 | 4.77 | 5.68 | 
C=CCN(C)CCCCCCOc1ccc(C(=O)c2ccc(Br)cc2)c(F)c1 | 5.10 |  |  |  |  |  | > 90%
CNCCCC1=C2CC[C@H]([C@H](C)CCCC(C)C)[C@@]2(C)CCC1 | < 4.00 | < 4.70 | < 4.70 | < 4.70 | < 4.70 | < 4.70 | 
CC(C)CCC[C@@H](C)[C@H]1CCC2=C(CCCN(C)C)CCC[C@@]21C | < 4.00 | 5.35 | 6.52 | 6.22 | 4.89 | 5.89 | > 90%
CN(C)Cc1ccc(C2CCC(N(C)C(=O)c3ccc(Cl)cc3)CC2)cc1 (configuration not stated) | < 4.30 |  |  |  |  |  | 60%
CC(C)CCC[C@@H](C)[C@H]1CCC2=C(CCC[N+](C)(C)[O-])CCC[C@@]21C | 4.70 | < 4.70 | 5.89 | 5.52 | 4.82 | 5.60 | 
CC(C)CCC[C@@H](C)[C@H]1CCC2=C(CCC[n+]3ccccc3)CCC[C@@]21C | 5.46 | 4.90 | 6.70 | < 4.70 | 4.96 | 5.38 | 
C=CCN(C)CCCC1=C2CC[C@H]([C@H](C)CCCC(C)C)[C@@]2(C)CCC1 | < 4.00 | 6.00 | 6.22 | 6.10 | 6.05 | 5.82 | > 90%
